Reference: ChEMBL document CHEMBL5260824, “9-Deazapurines as Broad-Spectrum Inhibitors of the ABC Transport Proteins P-Glycoprotein, Multidrug Resistance-Associated Protein 1, and Breast Cancer Resistance Protein” (J Med Chem, 2017)

Columns and labels:
[1] = target: ATP-dependent translocase ABCB1 (Homo sapiens, UniProt P08183); test: Inhibition of P-gp (unknown origin) incubated for 30 mins by calcein AM analysis
How it was run: (§1)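 A2780/ADR cells (doxorubicin-selected, P-gp overexpressing), about 30,000 per well in Krebs-HEPES buffer pH 7.4, incubated 30 min at 37 °C with compound (100 nM–100 µM added solutions). Calcein AM (3.125 µM solution added) then fluorescence read every 60 s at 37 °C, ex 485/em 520 nm; slope over minutes 5–30 plotted vs log concentration. Cyclosporine A 10 µM = 100% inhibition, buffer = 0%.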

[2] = target: T1, Broad substrate specificity ATP-binding cassette transporter ABCG2 (Homo sapiens, UniProt Q9UNQ0); test: Inhibition of BCRP (unknown origin) expressed in dog MDCK-II cells using pheophorbide A as substrate preincubated for 20 mins followed by substrate addition and measured after 120 mins by flow cytometry analysis; assay type: cell-based
T1 sequence (Q9UNQ0 whole entry): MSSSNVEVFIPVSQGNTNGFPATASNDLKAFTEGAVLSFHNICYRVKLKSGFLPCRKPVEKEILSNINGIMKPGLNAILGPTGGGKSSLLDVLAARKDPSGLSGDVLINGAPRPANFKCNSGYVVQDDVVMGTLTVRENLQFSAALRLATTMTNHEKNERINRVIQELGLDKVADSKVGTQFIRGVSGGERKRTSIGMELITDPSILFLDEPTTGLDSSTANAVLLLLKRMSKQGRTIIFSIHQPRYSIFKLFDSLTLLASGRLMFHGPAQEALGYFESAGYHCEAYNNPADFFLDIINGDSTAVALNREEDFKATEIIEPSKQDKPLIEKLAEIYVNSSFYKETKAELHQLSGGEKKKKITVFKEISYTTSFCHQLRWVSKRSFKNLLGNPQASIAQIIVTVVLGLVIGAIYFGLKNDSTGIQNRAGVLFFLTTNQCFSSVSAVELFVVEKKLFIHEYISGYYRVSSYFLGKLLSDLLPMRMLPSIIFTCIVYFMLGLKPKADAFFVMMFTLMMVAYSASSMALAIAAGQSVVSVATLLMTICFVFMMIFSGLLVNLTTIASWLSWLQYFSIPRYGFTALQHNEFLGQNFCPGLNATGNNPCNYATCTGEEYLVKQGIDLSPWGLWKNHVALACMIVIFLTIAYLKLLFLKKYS
How it was run: (§2)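 MDCK II cells transfected with human wild-type BCRP cDNA C-terminally fused to GFP, grown in DMEM/10% FBS. About 45,000 cells per well preincubated 20 min at 37 °C, 5% CO2 with compound (100 nM–100 µM added solutions), then pheophorbide A (5 µM solution added) for 120 min to steady state. Resuspended; flow cytometry, 488 nm excitation, FL3 (≥670 nm); GFP in FL1. Reference inhibitor 24 at 10 µM = 100%.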

MRP1 [3] = target: T2, MRP1 (Homo sapiens, UniProt P33527); test: Inhibition of MRP1 in human NCI-H69AR cells at 10 uM incubated for 180 mins in presence of daunorubicin by flow cytometry analysis relative to control; assay type: cell-based; conditions: probe daunorubicin
How it was run: (§3)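 H69AR cells (doxorubicin-selected small cell lung cancer, RPMI-1640/20% FBS), about 60,000 per well, preincubated 15 min with compound (100 nM–100 µM added solutions, in unsupplemented medium), then daunorubicin (30 µM solution added); steady state after 180 min, 37 °C, 5% CO2. Cells resuspended; flow cytometry, 488 nm excitation, FL3 (≥670 nm). Reference inhibitor 75 at 10 µM = 100%; Imax relative to it.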

BCRP (ABCG2) = target: T3, BCRP (ABCG2) (Homo sapiens, UniProt Q9UNQ0); test: Inhibition of BCRP (unknown origin) expressed in dog MDCK-II cells at 10 uM using pheophorbide A as substrate preincubated for 20 mins followed by substrate addition and measured after 120 mins by flow cytometry analysis relative to control; assay type: cell-based; conditions: probe pheophorbide A; how it was run: as §2
T3 sequence (Q9UNQ0 whole entry): T1 sequence (Q9UNQ0 whole entry)

P-gp (ABCB1) [4] = target: T4, P-gp (ABCB1) (Homo sapiens, UniProt P08183); test: Inhibition of P-gp (unknown origin) expressed in dog MDCK-MDR1cells assessed as maximum inhibition at 10 uM by calcein AM accumulation assay relative to control; assay type: cell-based; conditions: MDCK-MDR1 cells, probe calcein AM
[5] = target: Multidrug resistance-associated protein 1 (Homo sapiens, UniProt P33527); test: Inhibition of MRP1 in human NCI-H69AR cells incubated for 180 mins in presence of daunorubicin by flow cytometry analysis; assay type: cell-based; how it was run: as §3
P-gp (ABCB1) [6] = target: T4, P-gp (ABCB1); test: Inhibition of P-gp (unknown origin) at 10 uM incubated for 30 mins by calcein AM analysis relative to control; conditions: probe calcein AM; how it was run: as §1
MRP1 [7] = target: T2, MRP1; test: Inhibition of MRP1 in human NCI-H69AR cells assessed as maximum inhibition at 10 uM incubated for 180 mins in presence of daunorubicin by flow cytometry analysis relative to control; assay type: cell-based; conditions: probe daunorubicin; how it was run: as §3

Sequence of ATP-dependent translocase ABCB1 (P08183 whole entry): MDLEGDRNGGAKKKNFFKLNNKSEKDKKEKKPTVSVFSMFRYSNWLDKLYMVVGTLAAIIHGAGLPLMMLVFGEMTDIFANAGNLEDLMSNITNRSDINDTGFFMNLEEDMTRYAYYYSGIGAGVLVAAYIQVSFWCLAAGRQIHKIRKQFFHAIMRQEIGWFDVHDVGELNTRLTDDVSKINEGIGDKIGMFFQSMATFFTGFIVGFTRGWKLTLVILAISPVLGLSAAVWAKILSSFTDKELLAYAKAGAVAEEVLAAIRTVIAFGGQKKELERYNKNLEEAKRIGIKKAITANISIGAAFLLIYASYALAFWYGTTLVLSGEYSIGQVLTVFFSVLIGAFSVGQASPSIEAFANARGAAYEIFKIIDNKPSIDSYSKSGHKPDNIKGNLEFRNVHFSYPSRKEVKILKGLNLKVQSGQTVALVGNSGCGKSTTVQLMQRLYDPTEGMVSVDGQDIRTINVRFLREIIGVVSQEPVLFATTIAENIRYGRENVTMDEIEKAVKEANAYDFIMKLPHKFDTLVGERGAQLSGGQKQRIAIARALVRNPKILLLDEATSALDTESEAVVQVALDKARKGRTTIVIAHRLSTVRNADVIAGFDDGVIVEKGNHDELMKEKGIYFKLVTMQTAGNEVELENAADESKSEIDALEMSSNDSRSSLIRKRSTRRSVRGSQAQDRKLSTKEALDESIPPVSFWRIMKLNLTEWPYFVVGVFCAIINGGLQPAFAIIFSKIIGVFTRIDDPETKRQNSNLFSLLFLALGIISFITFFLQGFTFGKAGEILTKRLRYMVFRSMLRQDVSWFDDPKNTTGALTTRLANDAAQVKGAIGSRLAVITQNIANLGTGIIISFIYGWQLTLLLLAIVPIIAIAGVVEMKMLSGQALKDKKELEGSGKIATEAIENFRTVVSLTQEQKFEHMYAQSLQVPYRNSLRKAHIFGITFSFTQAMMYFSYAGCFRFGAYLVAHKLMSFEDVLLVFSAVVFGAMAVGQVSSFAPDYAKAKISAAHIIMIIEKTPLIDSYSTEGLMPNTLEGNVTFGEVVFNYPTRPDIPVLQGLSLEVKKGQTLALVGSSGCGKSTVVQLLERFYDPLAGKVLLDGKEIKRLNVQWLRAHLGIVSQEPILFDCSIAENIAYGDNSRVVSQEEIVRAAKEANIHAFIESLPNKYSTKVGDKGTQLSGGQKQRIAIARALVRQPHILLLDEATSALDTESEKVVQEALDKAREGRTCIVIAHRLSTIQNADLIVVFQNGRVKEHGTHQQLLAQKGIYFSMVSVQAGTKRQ
T4 sequence (P08183 whole entry): as above
T2 sequence (P33527 whole entry): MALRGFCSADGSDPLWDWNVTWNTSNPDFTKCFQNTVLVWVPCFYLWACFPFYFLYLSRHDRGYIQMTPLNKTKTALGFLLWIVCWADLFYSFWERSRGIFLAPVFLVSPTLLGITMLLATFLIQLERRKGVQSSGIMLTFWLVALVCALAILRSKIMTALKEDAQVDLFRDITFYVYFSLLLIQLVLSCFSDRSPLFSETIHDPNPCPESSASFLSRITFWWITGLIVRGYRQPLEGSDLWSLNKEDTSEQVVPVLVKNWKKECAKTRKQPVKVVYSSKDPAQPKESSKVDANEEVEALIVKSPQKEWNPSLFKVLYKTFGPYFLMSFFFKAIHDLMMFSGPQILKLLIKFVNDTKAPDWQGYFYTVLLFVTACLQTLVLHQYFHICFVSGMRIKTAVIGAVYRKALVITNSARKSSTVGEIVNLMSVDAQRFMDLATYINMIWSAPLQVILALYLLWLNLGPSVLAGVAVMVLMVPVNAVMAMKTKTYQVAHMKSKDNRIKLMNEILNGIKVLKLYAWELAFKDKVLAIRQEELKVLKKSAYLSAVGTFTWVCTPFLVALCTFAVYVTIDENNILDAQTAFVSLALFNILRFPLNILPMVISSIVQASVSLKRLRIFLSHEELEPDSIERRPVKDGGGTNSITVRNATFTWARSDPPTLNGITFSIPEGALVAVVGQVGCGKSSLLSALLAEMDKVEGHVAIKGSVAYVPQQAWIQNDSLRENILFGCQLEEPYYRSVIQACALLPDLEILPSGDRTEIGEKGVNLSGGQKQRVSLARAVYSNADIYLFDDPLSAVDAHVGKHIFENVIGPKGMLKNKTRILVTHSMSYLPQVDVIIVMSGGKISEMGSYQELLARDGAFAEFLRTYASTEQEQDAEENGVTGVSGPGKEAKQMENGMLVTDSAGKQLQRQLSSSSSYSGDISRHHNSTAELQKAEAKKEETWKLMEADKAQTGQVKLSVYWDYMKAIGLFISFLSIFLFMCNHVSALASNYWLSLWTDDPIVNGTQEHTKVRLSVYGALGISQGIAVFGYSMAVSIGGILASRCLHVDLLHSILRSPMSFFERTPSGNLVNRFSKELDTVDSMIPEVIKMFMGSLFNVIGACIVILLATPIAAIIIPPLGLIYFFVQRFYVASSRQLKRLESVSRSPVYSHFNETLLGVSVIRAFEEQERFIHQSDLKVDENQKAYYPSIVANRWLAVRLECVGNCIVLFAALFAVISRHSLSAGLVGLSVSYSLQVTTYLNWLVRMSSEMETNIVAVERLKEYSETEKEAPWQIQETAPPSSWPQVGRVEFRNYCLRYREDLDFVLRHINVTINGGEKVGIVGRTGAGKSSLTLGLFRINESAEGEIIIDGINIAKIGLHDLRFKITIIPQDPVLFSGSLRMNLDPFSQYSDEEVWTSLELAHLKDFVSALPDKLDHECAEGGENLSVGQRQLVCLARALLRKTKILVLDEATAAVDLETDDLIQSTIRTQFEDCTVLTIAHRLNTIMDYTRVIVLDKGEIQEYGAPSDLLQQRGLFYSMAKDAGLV
Sequence of Multidrug resistance-associated protein 1 (P33527 whole entry): as above

Structure (SMILES)	IC50 [1] [µM]	IC50 [2] [µM]	inhibition at 3 h, 10 µM (MRP1 [3]) [%]	inhibition at 2 h, 10 µM (BCRP (ABCG2)) [%]	inhibition at 10 µM (P-gp (ABCB1) [4]) [%]	IC50 [5] [µM]	inhibition at 0.5 h, 10 µM (P-gp (ABCB1) [6]) [%]	inhibition at 3 h, 10 µM (MRP1 [7]) [%]
c1ccc(N2CCN(c3ncnc4c3[nH]c3ccccc34)CC2)nc1	5	1.81	> 25	> 25	30	0.495	> 25	
N#Cc1c2n(c3c(NCCc4c[nH]c5ccccc45)ncnc13)CCCC2			25	> 25		0.957	> 25	
c1ccc2c(CCN3CCN(c4ncnc5c4[nH]c4ccccc45)CC3)c[nH]c2c1	3.5	6.21	> 25	> 25	30	0.921	> 25	60
CCCn1cc(C#N)c2ncnc(N3CCN(CCc4c[nH]c5ccccc45)CC3)c21			> 25			0.468		
N#Cc1c2n(c3c(N4CCN(CCc5ccncc5)CC4)ncnc13)CCCC2		27.8	25	> 25		0.672	> 25	
N#Cc1c2n(c3c(N4CCN(C(=O)c5ccco5)CC4)ncnc13)CCCCC2		12.9	> 25	> 25		1.01	> 25	
c1ccc(C(c2ccccc2)N2CCN(c3ncnc4c3[nH]c3ccccc34)CC2)cc1	2.33	1.38	> 25	> 25	30	0.409	> 25	60
N#Cc1cn(CCc2ccccc2)c2c(N3CCN(Cc4ccc5c(c4)OCO5)CC3)ncnc12			> 25	> 25		1.8	> 25	
Cn1cc(C#N)c2ncnc(N3CCN(CCc4c[nH]c5ccccc45)CC3)c21			> 25			0.337		
c1ccc(N2CCN(c3ncnc4c3[nH]c3ccccc34)CC2)cc1		1.1	> 25	> 25	30	0.146	> 25	60
N#Cc1c2n(c3c(N4CCN(c5ccccn5)CC4)ncnc13)CCCCC2			25	> 25			> 25	
N#Cc1c2n(c3c(N4CCN(CCc5c[nH]c6ccccc56)CC4)ncnc13)CCCCC2	1.71		25	> 25		0.289	> 25	
N#Cc1c2n(c3c(N4CCN(C(=O)c5ccco5)CC4)ncnc13)CCCC2		29.5	> 25	> 25		0.883	> 25	
COc1ccccc1-n1cc(C#N)c2ncnc(N3CCN(CCc4ccccc4)CC3)c21			> 25	> 25		0.638	> 25	
N#Cc1cn(-c2ccccc2)c2c(N3CCN(Cc4ccc5c(c4)OCO5)CC3)ncnc12			> 25	> 25		0.751	> 25	
N#Cc1cn(C2CC2)c2c(N3CCN(CCc4c[nH]c5ccccc45)CC3)ncnc12	3.85	18.9	> 25	> 25		0.316	> 25	
